# Screening results from PubChem BioAssay.
# MT1-MMP act inh: blockers of MT1-MMP proenzyme processing, primary screen, HT1080 RFP-PRO-GFP cells, GFP/RFP fluorescence; 360,000 compounds, 0.061% hits; GFP/RFP ratio fluorescence, overnight; percent of plate control window, DMSO zero; Matrix metalloproteinase-14 (Homo sapiens), P50281; GFP/RFP ratio change, % at 20 µM;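 active = GFP/RFP ratio change of at least 30% with cell ATP level not reduced by more than half and red fluorescence within 50% of control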
#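 Assay system: HT1080 RFP-PRO-GFP cells | Dosing: 20 µM single dose, 1% DMSO | Incubation: Cells overnight before dosing, compound overnight, 37 °C, 5% CO2 | Evaluation: GFP/RFP fluorescence ratio | Control set: DMSO-only wells and HT1080 RFP-L50D-GFP cell wells as references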
# Fh CTSL1 inh: Fasciola hepatica cathepsin L1 inhibitors, primary screen, counter-screen for PFM18AAP inhibitor project, biochemical, QFRET, fluorogenic peptide substrate. 300,000 compounds, 0.49% hits. recombinant F. hepatica cathepsin L1, Z-Leu-Arg-MCA fluorescence. inhibition, % at 5.96 µM;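 active = inhibition above the mean of all tested compounds plus 3 SD, set per screening campaign, cut at about 17% in these data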;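 note: 0% = plate median of test compound wells and 100% = 1 µM Z-Phe-Ala-diazomethylketone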
# DAGLB inh: DAGLB lipase inhibitors, primary screen, biochemical, fluorescence, HTS; HEK293T DAGLB membrane lysate, EnzChek fluorogenic substrate; inhibition, % at 5.17 µM; 340,000 compounds, 0.059% hits; AID 504411, 2011; in the data active = inhibition above about 34%;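 note: 0% = enzyme with vehicle and 100% = wells lacking enzyme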
# CendR NRP1 mod: modulators of CendR peptide binding to NRP-1, primary screen, biochemical, fluorescence polarization, uHTS; inhibition, % at 25 µM; Neuropilin-1 (Homo sapiens), O14786; 360,000 compounds, 0.85% hits; FAM-RPARPAR peptide binding to NRP-1;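 active = inhibition or corrected inhibition above about 18%, plus a signal ratio from 0.5 to 1.5, limit read from the data, passing the limit was not always enough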
# UCH37 inh: inhibitors of human UCH37 deubiquitinase, primary screen, biochemical, Ub-AMC cleavage, fluorescence. Ubiquitin carboxyl-terminal hydrolase isozyme L5 (Homo sapiens), Q9Y5K5. purified proteasome/UCH37. inhibition, % (no concentration beside the values). 330,000 compounds, 0.33% hits. AID 588478, 2011;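 active = mean inhibition over replicate wells above about 20%, limit read from the data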;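 note: 0% = compound-free wells with enzyme and 100% = wells lacking proteasome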
# Target sequence (Q9Y5K5 whole entry, looked up): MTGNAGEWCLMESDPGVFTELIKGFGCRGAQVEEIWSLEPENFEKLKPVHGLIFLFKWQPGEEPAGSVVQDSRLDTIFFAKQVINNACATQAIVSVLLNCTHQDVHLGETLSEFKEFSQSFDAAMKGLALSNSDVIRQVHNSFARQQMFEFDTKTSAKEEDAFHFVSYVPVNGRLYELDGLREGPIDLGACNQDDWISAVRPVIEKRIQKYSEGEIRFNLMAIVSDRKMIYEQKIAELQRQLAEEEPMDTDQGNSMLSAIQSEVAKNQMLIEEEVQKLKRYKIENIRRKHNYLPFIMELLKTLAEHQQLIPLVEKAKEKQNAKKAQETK
#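 Test system – human UCH37 enzyme supplied as purified proteasome complex · Incubation – 30 min preincubation with enzyme, 25 min cleavage at room temperature · Detection – AMC fluorescence from Ub-AMC cleavage, excitation 355 nm, emission 460 nm · Benchmarks – no-proteasome wells (full inhibition) and compound-free wells (no inhibition)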
# An asterisk follows results filed as active; / = no result shown. Most compounds without a hit are left out; they make up all but 1.5% or so of the library.
SMILES,MT1-MMP act inh,Fh CTSL1 inh,DAGLB inh,CendR NRP1 mod,UCH37 inh
CC1(C)CC(=O)C2=C(C1)Oc1ncn3nc(-c4cccnc4)nc3c1C2c1ccccc1 (stereo not drawn),1,/,0,31*,-2
O=C1N=C(N2CCOCC2)S/C1=C/c1ccc(-c2ccccc2Cl)o1,-2,34*,-3,2,-6
CN(C)S(=O)(=O)N1CCCC(C(=O)c2ccc(-c3ccccc3)c(F)c2)C1 (stereo not drawn),-3,12,-5,20*,1
O=C(O)c1cccc(Nc2ccc([N+](=O)[O-])c3nonc23)c1,9,0,8,-42,24*
CC(=NNC(=O)c1c(Cl)cnn1C)c1cccnc1,/,/,/,/,2
CCOC(=O)/C(=C/C1=CC(=C/N(C)C)/C(=O)O1)C(C)=O,-61,4,-4,-252,22*
Fc1ccc(C=NNC2=Nc3cccc4cccc2c34)cc1,/,/,/,/,3
C(#Cc1ccccc1)C[N+]1(CC#Cc2ccccc2)CCCC1,-6,1,0,7,8
COc1ccccc1/C=C/C=NNc1cccc(C(=O)O)c1,/,/,/,/,3
COc1ccccc1NS(=O)(=O)c1ccc(N/N=C/C=C/c2ccccc2[N+](=O)[O-])c([N+](=O)[O-])c1,9,3,8,29*,/
COc1cc([N+](=O)[O-])ccc1NC(=O)CCCOc1ccc(C)cc1,4,-4,-16,-8,1
COc1cc(/C=N/NC(=O)CNC(=O)c2ccco2)ccc1O,-2,28*,-3,-6,/
CCc1nc(OCC(=O)c2ccccc2)c(C#N)c2c1COC(C)(C)C2,5,-1,-7,19*,0
Cn1c(=O)c2c(-c3ccccc3)n(-c3ccc(N)cc3)cc2n(C)c1=O,-4,/,/,37*,/
COc1ccccc1Nc1nc2ccc(C)cc2cc1C#N,-22,2,-1,29*,/
COc1ccccc1N(/N=C1\Sc2ccccc2C1=O)C(C)=O,7,30*,-1,-12,/
CC(=NNC(=O)CCCNc1ccccc1)c1ccncc1,/,/,/,/,0
CCCCCc1ccc(CC(=O)O)cc1,0,-2,1,38*,0
Cn1c(=NN=Cc2ccc(N3CCOCC3)cc2)sc2ccccc21,/,/,/,/,3
Cc1cccc(C(=O)NCC(=O)NC(C)CCc2ccccc2)c1 (stereo not drawn),0,-1,1,7,1
Cc1ccccc1-n1c(SCC(=O)NN=Cc2sccc2C)nc2ccccc2c1=O,/,/,/,/,6
COc1ccccc1NC(=S)N(CCN1CCOCC1)Cc1ccccc1F,2,-7,-1,6,1
Cc1cc(C(=O)c2ccccc2)c(NC(=O)CCl)s1,-2,18*,-1,-4,1
CC(C)CNC(=O)C1C(=O)Nc2ccccc2C(=O)N1C1CCCCC1 (stereo not drawn),0,/,/,-1,/
NC(=S)NN=Cc1ccc(OC(=O)c2cccnc2)cc1,/,/,/,/,4
SMILES,MT1-MMP act inh,Fh CTSL1 inh,DAGLB inh,CendR NRP1 mod,UCH37 inh
Cc1ccc2c(c1)Oc1ccc([N+](=O)[O-])cc1C(=O)N2,1,-1,2,-4,1
COC(=O)NCc1ccc(Cl)c(Cl)c1,-1,2,1,6,-2
COc1ccc(-c2cccc(C3CC=CC4C3C(=O)N(Cc3ccccc3)C4c3ccc(C(F)(F)F)cc3)c2)cc1 (stereo not drawn),-5,2,-12,3,0
COc1cc(C=NO)ccc1Oc1ccc([N+](=O)[O-])cc1[N+](=O)[O-],/,/,/,/,2
CCS(=O)(=O)c1ccc(C=NNc2nc3ccccc3o2)cc1,0,/,1,18*,10
COc1ccc2nc(C(F)(F)Cl)c(C#N)c(N)c2c1,-5,-1,-2,-9,5
Cc1c(Br)cc(-c2nnco2)cc1Br,-2,2,-10,21*,2
O=C(O)C(Cc1ccc(O)cc1)N1C(=O)c2ccccc2C1=O (stereo not drawn),6,-1,-1,-7,3
COc1ccc(/C=N/NC(=O)c2ccncc2)c(OC)c1,0,5,2,-7,/
NC(=O)C1CCCN(C(=O)c2ccc3nc(Cc4cccc(Cl)c4)oc3c2)C1 (stereo not drawn),-1,-6,-2,27*,-1
Cc1cc(C=NNc2ccc([N+](=O)[O-])cn2)c(C)n1-c1ccccc1,/,/,/,/,6
CCCCc1ccc(S(=O)(=O)N2CCC3(CC2)OCCO3)cc1,0,4,-3,33*,3
COc1ccc(N2C(=O)CC(Sc3nc(C)cc(C)c3C#N)C2=O)cc1 (stereo not drawn),6,1,4,-6,3
COc1cccc(N2[C@@H](CC(C)=O)c3ccc(/C=C/C(C)=O)cc3S2(=O)=O)c1,13,8,2,22*,3
N#Cc1ccc(CSc2nnc(-c3ccncc3)o2)cc1,-11,-3,-4,8,1
COC(=O)CSc1nnc(-c2c[nH]c3ccccc23)o1,0,0,0,-36,2
N#CC1C(C#N)N2CCCN2C1c1ccc(Br)cc1 (stereo not drawn),0,1,-2,31*,5
O=c1cc(-c2ccccc2Cl)oc2cccc(O)c12,-1,-1,-1,3,5
COc1cc(/C=C(/C#N)c2nc3ccccc3[nH]2)ccc1OCc1ccc(C(=O)O)o1,-8,20*,0,-91,/
COCCCNC(=S)NN=Cc1cccc(OC)c1O,/,/,/,/,-20
O=C(NN=Cc1cc([N+](=O)[O-])ccc1O)c1ccc2c(c1)OCCO2,/,/,/,/,6
O=C(NN=Cc1ccccc1F)c1cccc2ccccc12,/,/,/,/,2
CCC1(c2ccc(F)cc2)NC(=O)N(CC(=O)Nc2cccc(S(=O)(=O)N3CCCCC3)c2)C1=O (stereo not drawn),14,-32,-4,31*,/
COc1cc(C(=O)Nc2ccccc2C(=O)Nc2ccccn2)cc(OC)c1OC,5,-3,-6,2,-8
Cc1ccccc1OCC(O)CNC1CCC(NCC(O)COc2ccccc2C)CC1 (stereo not drawn),-13,-4,0,20*,/
O=C(O)c1c2c(nc3ccc(S(=O)(=O)N4CCC(C(=O)NCc5ccc(Cl)cc5)CC4)cc13)CCCC2,-5,20*,4,-17,2
CN(C)CCN(C(=O)c1ccc2ccccc2c1)c1nc2cc3c(cc2s1)OCO3,6,/,-7,4,/
Cc1c(NC(=O)CSc2nc(N)cc(N)n2)c(=O)n(-c2ccccc2)n1C,-1,/,0,20*,2
COC(=O)C[C@H]1c2cc(C(F)(F)F)ccc2S(=O)(=O)N1Cc1ccccc1,3,5,-1,25*,2
Cc1nnc(N/N=C/c2ccccc2O)n1N,8,20*,-1,-3,/
